Measured values from paper PMC4834983 (Journal of medicinal chemistry, 2015).

Legend:
pYStat3 = assay: Immunoblotting of pStat3 in treated U251MG cells; format: cell-based, human; details: 5 μM, glioma cells, immunoblotting
In short: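 Whole-cell lysates from U251MG cells given test compound at 5 μM for 0–24 h, or at 0–5 μM for 2 h. Immunoblotted for pY705Stat3 and total Stat3, with GAPDH as loading reference.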

Stat3 = Stat3 DNA-binding activity/EMSA of nuclear extracts from treated glioma cells; format: cell-based, human; details: 5 μM, glioma cells, EMSA
Stat3:Stat3 = Stat3:Stat3 (Mus musculus, UniProt P42227); assay: Cell-free EMSA, nuclear extracts pre-incubated with compound, hSIE probe; format: biochemical; details: 5 μM, 30 min pre-incubation, NIH3T3/v-Src nuclear extracts
Chain of Stat3:Stat3 (P42227 2-770 limits assumed): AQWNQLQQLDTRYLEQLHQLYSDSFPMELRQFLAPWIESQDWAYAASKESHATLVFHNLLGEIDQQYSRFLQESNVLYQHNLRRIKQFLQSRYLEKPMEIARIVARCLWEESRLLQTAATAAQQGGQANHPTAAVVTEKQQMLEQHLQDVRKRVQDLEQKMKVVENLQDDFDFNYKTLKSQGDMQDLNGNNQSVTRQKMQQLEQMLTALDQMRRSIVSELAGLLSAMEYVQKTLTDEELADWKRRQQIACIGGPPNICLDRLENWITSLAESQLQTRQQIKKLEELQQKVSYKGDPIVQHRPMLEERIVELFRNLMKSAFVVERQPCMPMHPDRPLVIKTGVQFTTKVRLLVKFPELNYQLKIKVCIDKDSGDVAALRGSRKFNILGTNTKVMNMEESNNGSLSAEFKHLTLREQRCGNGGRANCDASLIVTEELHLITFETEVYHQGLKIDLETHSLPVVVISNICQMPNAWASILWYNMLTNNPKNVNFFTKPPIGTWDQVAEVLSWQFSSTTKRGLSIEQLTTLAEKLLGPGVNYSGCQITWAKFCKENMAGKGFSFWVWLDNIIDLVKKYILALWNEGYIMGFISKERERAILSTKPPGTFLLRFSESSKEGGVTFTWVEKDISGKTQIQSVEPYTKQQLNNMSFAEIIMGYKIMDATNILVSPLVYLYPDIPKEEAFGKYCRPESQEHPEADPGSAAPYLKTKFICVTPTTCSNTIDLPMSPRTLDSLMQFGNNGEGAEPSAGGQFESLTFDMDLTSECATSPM
Stat1:Stat1 = molecular target: T1, Stat1:Stat1 (Mus musculus, UniProt P42225); assay: Cell-free EMSA, EGF-stimulated NIH3T3/hEGFR nuclear extracts; format: biochemical; details: 5 μM, 30 min pre-incubation
T1 sequence (P42225 2-749 limits assumed): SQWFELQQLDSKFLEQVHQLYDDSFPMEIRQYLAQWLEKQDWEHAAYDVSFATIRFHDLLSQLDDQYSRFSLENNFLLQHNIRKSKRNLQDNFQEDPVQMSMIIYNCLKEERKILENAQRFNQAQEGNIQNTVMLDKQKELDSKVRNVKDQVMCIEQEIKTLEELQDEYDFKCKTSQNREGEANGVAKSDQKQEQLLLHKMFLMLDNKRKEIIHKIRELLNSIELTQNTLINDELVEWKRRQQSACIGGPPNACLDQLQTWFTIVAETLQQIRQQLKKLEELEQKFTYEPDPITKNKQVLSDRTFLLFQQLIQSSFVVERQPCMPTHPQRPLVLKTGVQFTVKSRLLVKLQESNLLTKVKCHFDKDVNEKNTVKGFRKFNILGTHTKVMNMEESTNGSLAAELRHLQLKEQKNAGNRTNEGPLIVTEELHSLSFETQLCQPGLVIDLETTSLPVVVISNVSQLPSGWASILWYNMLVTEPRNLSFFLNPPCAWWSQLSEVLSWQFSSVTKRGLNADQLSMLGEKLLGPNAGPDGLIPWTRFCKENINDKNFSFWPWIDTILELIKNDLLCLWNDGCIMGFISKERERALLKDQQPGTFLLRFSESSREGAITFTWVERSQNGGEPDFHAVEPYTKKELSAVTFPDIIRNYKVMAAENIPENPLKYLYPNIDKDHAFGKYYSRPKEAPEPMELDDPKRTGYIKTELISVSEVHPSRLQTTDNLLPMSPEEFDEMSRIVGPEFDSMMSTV
In short: (§1)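 Nuclear extracts from EGF-stimulated NIH3T3/hEGFR fibroblasts, containing active Stat1, Stat3 and Stat5, preincubated with 5 μM test compound for 30 min at room temperature. Then incubated 30 min with 32P-labelled probe before EMSA: hSIE (Stat1/Stat3 binding) or MGFe (bovine β-casein element; Stat1/Stat5 binding). STAT:DNA bands quantified as percent of control.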

Stat5:Stat5 = assay: Cell-free EMSA, EGF-stimulated NIH3T3/hEGFR nuclear extracts, MGFe probe; format: biochemical, mouse; details: 5 μM, 30 min pre-incubation
In short: as §1

G10 cells = assay: Growth of glioma patient-derived xenograft cells in vitro; format: cell-based; details: Homo sapiens, read-out: inhibitory activity against growth of G10 cells
G22 cells [1] = assay: as above; format: cell-based; details: Homo sapiens, read-out: inhibitory activity against growth of G22 cells
G12 cells = assay: as above; format: cell-based; details: Homo sapiens, read-out: inhibitory activity against G12 cell growth
[2] = tested on: U251MG subcutaneous tumor xenografts; assay: Subcutaneous glioma xenograft tumor growth; format: in vivo, mouse; details: 2 mg/kg, oral gavage, 33 days
In short: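 Female athymic nude mice, 4 weeks old, injected subcutaneously in the left flank with 7.3 ×10^6 U251MG cells in PBS/matrigel. At 20 days (tumours 170–250 mm3), mice grouped by matched mean tumour size. Dosed 2 mg/kg by oral gavage in 1% DMSO vehicle, three times weekly, for 33 days. Caliper volumes (V = 0.52 × a2 × b) and body weights recorded; paired t test against vehicle.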

[3] = Body weights and signs of toxicity in tumor-bearing mice; format: in vivo; details: 2 mg/kg, oral gavage, 33 days
pStat3 [4] = assay: Immunoblots of tumor tissue lysates from treated mice; format: in vivo, mouse; details: four-to-five cases out of six
In short: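 After oral dosing, lysates of residual subcutaneous U251MG tumour tissue from treated and 1% DMSO vehicle mice. Immunoblotted for pStat3 and Stat3, with GAPDH as loading reference.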

U251MG cells [5] = assay: Colony survival assay; format: cell-based, human; details: 1 μM, treated once
In short: (§2)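 Cells seeded as single cells at 250 per well and treated once the next day with test compound (0–5 μM) for 72 h. Grown until large colonies were visible: 1 week for NIH3T3, 2 weeks for U251MG. Colonies stained with crystal violet for 4 h and counted.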

NIH3T3 cells = assay: Colony survival assay; format: cell-based, mouse; details: 2.5 μM or less
In short: as §2

U251MG cells [6] = assay: BrdU incorporation assay; format: cell-based, human; details: 5 μM, at 24 h
In short: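 U251MG cells on glass coverslips exposed to DMSO or 5 μM test compound for 3–24 h. BrdU (10 micromolar) added for the final 2 h. Fixed in 4% paraformaldehyde for 10 min, stained with anti-BrdU antibody and counterstained with DAPI. Imaged by fluorescence microscopy, and cells counted.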

U251MG cells [7] = assay: Scratch assay for migration; format: cell-based, human; details: 5 μM, 19-h treatment
In short: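 Sub-confluent U251MG monolayers wounded with pipette tips and treated once with test compound (0–5 μM) or DMSO vehicle. Cells allowed to migrate into the denuded area over 19 h, then imaged by microscopy at 10×.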

U251MG cells [8] = assay: Immunofluorescence staining/confocal microscopy of mitosis; format: cell-based, human; details: 15 h treatment
In short: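 U251MG cells on coverslips synchronised by double thymidine block (2 mM) and released for 9 h. Then given DMSO, 100 nM paclitaxel or 8 μM test compound for 15 h. Fixed in 4% paraformaldehyde, permeabilised with 0.1% digitonin and blocked in 0.2% BSA. Stained with anti-β-tubulin (1:350) and anti-MAP1B (1:300) for 1 h at room temperature, then fluorescent secondaries and DAPI; confocal imaging.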

G22 cells [9] = assay: 3D spheroid assay; format: cell-based, human; details: 5 μM, treated once
pStat3 [10] = assay: Immunoblotting of pStat3 in patient-derived xenograft cells; format: cell-based, human; details: 5 μM, 3 h
In short: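 Glioma patient-derived xenograft G22 cells (DMEM, 5–10% heat-inactivated FBS) given 5 μM test compound for 0–24 h. Whole-cell lysates immunoblotted for pStat3 and Stat3, with GAPDH as loading reference.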

pStat1 = assay: Immunoblotting, EGF-stimulated NIH3T3/hEGFR fibroblasts; format: cell-based, mouse; details: 5 μM pre-treatment
In short: (§3)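 NIH3T3/hEGFR fibroblasts pretreated with or without 5 μM test compound for 3 h, then stimulated with 1 μg/ml EGF for 12 min. Whole-cell lysates, equal total protein, immunoblotted for pStat1/Stat1, pStat5/Stat5 and pErk1/2/Erk1/2.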

pStat5 = assay: as above; format: cell-based, mouse; details: 5 μM pre-treatment
In short: as §3

pErk1/2MAPK [11] = assay: as above; format: cell-based, mouse; details: 5 μM pre-treatment
In short: as §3

pS-Akt = assay: Immunoblotting, U251MG glioma cells; format: cell-based, human; details: 5 μM
In short: (§4)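 U251MG cells given 5 μM test compound for 0–24 h. Whole-cell lysates of equal total protein immunoblotted for pErk1/2, Erk1/2, pS-Akt, Akt, pJAK2, JAK2, SOCS3 and PTP1B, with β-actin or GAPDH as loading reference.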

pErk1/2MAPK [12] = assay: Immunoblotting, U251MG glioma cells; format: cell-based, human; details: 5 μM
In short: as §4

[13] = tested on: suppressors of cytokine signaling (SOCS)3; assay: Immunoblotting, U251MG glioma cells; format: cell-based, human; details: 5 μM
In short: as §4

[14] = tested on: protein tyrosine phosphatase (PTP)1B; assay: Immunoblotting, U251MG glioma cells; format: cell-based, human; details: 5 μM
In short: as §4

pJAK2 = assay: Immunoblotting, U251MG glioma cells; format: cell-based, human; details: 5 μM
In short: as §4

[15] = tested on: c-Myc, Bcl-2, Mcl-1 and Bcl-xL expression; assay: Immunoblots of Stat3-regulated gene products in U251MG cells; format: cell-based, human; details: 5 μM
In short: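 Whole-cell lysates prepared from U251MG cells given 5 μM test compound for 0–24 h, with 0.025% DMSO as control. Immunoblotted for c-Myc, Bcl-2, Bcl-xL, Mcl-1, pStat3 and Stat3, with GAPDH as loading reference.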

SMILES: C/C=C(\C)C(=O)O[C@H]1C[C@@H](C)[C@]2(O)CC[C@](C)(/C=C3/OC(=O)C(COC(C)=O)=C31)O2 [Compound 6]
- effect on pStat3 in treated tumor cells (pYStat3): strongly inhibited
- effect on Stat3 DNA-binding activity in treated tumor cells (Stat3): strongly inhibited
- Stat3:Stat3/DNA-binding activity (complexation), cell-free EMSA (Stat3:Stat3): diminished
- effect on Stat1:Stat1 activity, cell-free EMSA (Stat1:Stat1): weak effects
- effect on Stat5:Stat5 activity, cell-free EMSA (Stat5:Stat5): weak effects
- inhibition at 5 µM (G10 cells): 45 to 60%
- inhibition at 5 µM (G22 cells [1]): 45 to 60%
- inhibition at 5 µM (G12 cells): 25 to 35%
- growth of subcutaneous U251MG xenografts [2]: inhibited growth
- body weights or obvious signs of toxicity [3]: No significant changes
- pStat3 and Stat3 levels in residual tumor tissues (pStat3 [4]): lower
- U251MG colony formation (U251MG cells [5]): completely inhibited
- effects on NIH3T3 colony numbers (NIH3T3 cells): moderate or none
- cell proliferation measured by BrdU incorporation (U251MG cells [6]): significantly impaired
- migration into the denuded area (U251MG cells [7]): slowed migration
- chromatid structures and sister-chromatids segregation (mitosis) (U251MG cells [8]): caused defects
- 3D spheroid growth (G22 cells [9]): decreased 3D spheroid growth
- effect on Phospho-Stat3 in G22 cells (pStat3 [10]): strongly inhibited
- effect on EGF-stimulated pStat1 levels (pStat1): no effect
- effect on EGF-stimulated pStat5 levels (pStat5): no effect
- effect on EGF-stimulated pErk1/2MAPK levels (pErk1/2MAPK [11]): no effect
- effect on pS-Akt levels (pS-Akt): no effects
- effect on pErk1/2MAPK levels (pErk1/2MAPK [12]): no effects
- effect on SOCS3 levels [13]: no effects
- effect on PTP1B levels [14]: no effects
- effect on pJAK2 (pJAK2): apparent moderate increase
- c-Myc, Bcl-2, Mcl-1 and Bcl-xL expression [15]: down regulated
